# Laboratory results as given in ChEMBL document CHEMBL5380839, “Design and Pharmacological Characterization of α4β1 Integrin Cyclopeptide Agonists: Computational Investigation of Ligand Determinants for Agonism versus Antagonism” (J Med Chem, 2023).
# Starred links: 1 amine or outer side, 2 acyl side, 3 side chain; linkers in the order of their positions; H or OH if unused. Positions of bridges follow the written chain, without caps; N, C: chain ends. Non-standard residues stand in square brackets, D forms with d. Residues, ends and D or L forms follow the SMILES beside them. Groups on a side chain read outwards from the residue. *: point of attachment. dPhe(4-NH2) = Nc1ccc(C[C@@H](N)C(=O)O)cc1; Phe(4-NH2) = Nc1ccc(C[C@H](N)C(=O)O)cc1; X1 = O=C(Cc1ccc(N[*:1])cc1)[*:2]; NH(2-Me-phenyl) = Cc1ccccc1N*; Phg = N[C@H](C(=O)O)c1ccccc1; d(β3hA) = C[C@@H](N)CC(=O)O; CO = O=C([*:1])[*:2]; NHPr = CCCN*
# Experiments:
# Integrin alpha-M/beta-2 [1] = biological target: T1, Integrin alpha-M/beta-2 (Homo sapiens, UniProt P05107+P11215); experiment: Agonist activity at alphaMbeta2 integrin receptor in human HL-60 cells assessed as inhibition of fibrinogen-induced cell adhesion pre-incubated for 30 mins followed by 30 mins incubation in fibrinogen coated wells by fluorescence plate reader assay; assay type: cell-based
# T1 sequence (P05107 23-769 limits assumed, other chains not shown): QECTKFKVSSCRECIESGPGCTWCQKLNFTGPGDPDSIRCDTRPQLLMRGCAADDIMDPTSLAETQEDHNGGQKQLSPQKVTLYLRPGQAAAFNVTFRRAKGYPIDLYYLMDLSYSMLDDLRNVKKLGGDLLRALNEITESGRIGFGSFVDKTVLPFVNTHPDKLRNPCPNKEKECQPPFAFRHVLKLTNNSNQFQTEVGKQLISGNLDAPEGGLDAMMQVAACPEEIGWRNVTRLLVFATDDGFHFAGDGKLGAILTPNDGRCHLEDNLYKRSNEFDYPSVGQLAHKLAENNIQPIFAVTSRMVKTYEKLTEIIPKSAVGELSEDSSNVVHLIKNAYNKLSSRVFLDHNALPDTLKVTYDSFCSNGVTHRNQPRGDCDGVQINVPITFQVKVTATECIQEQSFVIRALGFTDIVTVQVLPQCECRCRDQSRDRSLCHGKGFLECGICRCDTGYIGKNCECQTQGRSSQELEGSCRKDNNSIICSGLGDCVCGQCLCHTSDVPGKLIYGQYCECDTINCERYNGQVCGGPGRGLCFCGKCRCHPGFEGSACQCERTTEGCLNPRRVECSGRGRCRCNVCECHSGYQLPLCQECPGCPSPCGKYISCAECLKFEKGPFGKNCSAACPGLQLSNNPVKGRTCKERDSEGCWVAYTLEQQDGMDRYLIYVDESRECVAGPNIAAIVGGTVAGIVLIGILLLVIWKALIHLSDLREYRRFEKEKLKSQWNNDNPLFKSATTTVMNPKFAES
# [2] = biological target: T2, Integrin alpha4/beta7 complex (Homo sapiens, UniProt P26010+P48169); experiment: Agonist activity at alpha4beta7 integrin receptor in human RPMI-8866 cells assessed as inhibition of mucosal vascular add-ressin cell adhesion molecule 1-induced cell adhesion pre-incubated for 30 mins followed by 30 mins incubation in mucosal vascular add-ressin cell adhesion molecule 1 coated wells by fluorescence plate reader assay; assay type: cell-based
# T2 sequence (P48169 whole entry): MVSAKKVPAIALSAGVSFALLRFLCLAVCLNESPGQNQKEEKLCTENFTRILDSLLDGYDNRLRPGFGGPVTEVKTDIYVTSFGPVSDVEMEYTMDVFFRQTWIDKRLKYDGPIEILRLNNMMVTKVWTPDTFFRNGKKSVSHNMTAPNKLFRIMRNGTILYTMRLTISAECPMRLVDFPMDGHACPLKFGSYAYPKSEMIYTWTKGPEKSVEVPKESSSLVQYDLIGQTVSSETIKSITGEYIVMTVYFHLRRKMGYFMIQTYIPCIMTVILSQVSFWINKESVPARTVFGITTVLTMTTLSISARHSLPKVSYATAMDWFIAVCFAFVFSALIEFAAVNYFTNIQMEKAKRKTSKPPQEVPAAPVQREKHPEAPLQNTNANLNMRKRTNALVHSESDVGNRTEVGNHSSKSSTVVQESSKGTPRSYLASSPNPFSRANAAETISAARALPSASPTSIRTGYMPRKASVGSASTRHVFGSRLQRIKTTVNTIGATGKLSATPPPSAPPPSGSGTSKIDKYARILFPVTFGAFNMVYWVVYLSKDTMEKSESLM
# T2 sequence (P26010 whole entry): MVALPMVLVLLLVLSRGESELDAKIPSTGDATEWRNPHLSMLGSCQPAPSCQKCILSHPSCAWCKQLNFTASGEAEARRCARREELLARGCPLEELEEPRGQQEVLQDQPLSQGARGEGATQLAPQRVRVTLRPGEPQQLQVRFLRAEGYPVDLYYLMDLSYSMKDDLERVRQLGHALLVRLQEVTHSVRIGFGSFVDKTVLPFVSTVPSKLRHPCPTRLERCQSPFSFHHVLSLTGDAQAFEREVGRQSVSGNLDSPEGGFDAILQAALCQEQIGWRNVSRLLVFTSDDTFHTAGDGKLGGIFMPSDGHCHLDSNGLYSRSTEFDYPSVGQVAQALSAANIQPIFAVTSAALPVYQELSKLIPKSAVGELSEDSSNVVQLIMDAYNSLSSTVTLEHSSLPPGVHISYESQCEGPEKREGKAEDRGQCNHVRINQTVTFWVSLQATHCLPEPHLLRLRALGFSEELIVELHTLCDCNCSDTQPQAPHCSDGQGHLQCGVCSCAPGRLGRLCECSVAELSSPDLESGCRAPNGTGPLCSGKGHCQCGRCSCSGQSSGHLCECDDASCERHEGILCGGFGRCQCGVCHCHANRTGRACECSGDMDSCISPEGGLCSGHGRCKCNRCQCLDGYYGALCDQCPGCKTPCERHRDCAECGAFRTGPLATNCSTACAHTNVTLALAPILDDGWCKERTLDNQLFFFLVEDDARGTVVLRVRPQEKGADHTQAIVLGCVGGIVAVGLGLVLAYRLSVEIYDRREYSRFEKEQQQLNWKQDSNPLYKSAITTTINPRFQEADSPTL
# Integrin alpha-4/beta-1 [3] = biological target: T3, Integrin alpha-4/beta-1 (Homo sapiens, UniProt P05556+P13612); experiment: Agonist activity at alpha4beta1 integrin receptor in human Jurkat E6.1 cells assessed as inhibition of fibronectin-induced cell adhesion pre-incubated for 30 mins followed by 30 mins incubation in fibronectin coated wells by fluorescence plate reader assay; assay type: cell-based
# T3 sequence (P05556 whole entry): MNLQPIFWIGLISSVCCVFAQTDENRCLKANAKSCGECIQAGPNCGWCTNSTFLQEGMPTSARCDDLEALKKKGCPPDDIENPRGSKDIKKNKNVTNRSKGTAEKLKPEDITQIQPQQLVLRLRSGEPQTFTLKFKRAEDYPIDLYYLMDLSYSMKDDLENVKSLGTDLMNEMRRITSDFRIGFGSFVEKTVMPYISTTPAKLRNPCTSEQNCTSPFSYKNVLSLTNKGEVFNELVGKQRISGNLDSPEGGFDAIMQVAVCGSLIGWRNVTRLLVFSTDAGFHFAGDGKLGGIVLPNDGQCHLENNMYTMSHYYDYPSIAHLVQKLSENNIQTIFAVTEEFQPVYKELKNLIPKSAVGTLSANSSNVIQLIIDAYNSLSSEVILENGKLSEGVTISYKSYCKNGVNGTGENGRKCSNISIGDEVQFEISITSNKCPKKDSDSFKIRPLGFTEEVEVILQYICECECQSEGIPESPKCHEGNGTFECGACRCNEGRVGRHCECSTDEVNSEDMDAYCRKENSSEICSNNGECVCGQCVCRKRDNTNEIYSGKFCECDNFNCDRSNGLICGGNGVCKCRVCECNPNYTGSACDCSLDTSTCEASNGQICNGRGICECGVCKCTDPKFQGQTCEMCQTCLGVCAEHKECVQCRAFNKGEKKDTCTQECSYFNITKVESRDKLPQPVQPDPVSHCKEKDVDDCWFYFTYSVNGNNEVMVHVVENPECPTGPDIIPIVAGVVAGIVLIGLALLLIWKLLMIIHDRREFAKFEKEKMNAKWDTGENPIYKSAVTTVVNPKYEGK
# T3 sequence (P13612 whole entry): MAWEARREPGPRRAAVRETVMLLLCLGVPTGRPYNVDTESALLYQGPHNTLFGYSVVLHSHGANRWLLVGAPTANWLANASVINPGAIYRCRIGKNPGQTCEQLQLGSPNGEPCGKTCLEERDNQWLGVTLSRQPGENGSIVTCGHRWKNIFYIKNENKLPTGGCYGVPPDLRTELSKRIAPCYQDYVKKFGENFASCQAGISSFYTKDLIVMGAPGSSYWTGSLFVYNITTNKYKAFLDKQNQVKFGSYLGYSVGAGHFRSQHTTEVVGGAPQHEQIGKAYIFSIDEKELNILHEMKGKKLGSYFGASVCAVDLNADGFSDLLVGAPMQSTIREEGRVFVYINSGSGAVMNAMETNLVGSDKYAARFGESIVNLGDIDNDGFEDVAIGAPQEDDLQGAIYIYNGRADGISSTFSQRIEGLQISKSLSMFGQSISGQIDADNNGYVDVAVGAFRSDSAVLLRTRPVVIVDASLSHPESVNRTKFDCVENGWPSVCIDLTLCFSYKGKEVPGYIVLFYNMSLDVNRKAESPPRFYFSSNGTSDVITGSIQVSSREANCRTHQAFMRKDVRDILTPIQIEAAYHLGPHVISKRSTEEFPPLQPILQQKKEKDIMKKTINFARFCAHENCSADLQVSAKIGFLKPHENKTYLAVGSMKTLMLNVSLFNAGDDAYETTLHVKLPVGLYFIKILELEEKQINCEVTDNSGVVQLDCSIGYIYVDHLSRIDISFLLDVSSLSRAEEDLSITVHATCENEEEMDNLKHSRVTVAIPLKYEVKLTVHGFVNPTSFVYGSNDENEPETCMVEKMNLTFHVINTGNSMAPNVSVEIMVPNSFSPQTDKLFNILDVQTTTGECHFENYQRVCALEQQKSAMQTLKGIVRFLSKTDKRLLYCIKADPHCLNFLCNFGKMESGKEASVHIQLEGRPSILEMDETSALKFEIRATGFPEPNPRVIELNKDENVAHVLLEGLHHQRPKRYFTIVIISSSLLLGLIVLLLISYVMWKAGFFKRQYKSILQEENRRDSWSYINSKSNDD
# Integrin alpha-4/beta-1 [4] = biological target: T3, Integrin alpha-4/beta-1; experiment: Binding affinity to alpha4beta1 integrin receptor (unknown origin) preincubated for 30 mins followed by 30 mins incubation in vascular cell adhesion molecule 1-induced cell adhesion coated wells by fluorescence based assay; assay type: protein-complex assay
# Integrin alpha-4/beta-1 [5] = biological target: T3, Integrin alpha-4/beta-1; experiment: Binding affinity to alpha4beta1 integrin receptor (unknown origin) preincubated for 30 mins followed by 30 mins incubation in fibronectin coated wells by fluorescence based assay; assay type: protein-complex assay
# Integrin alpha-M/beta-2 [6] = biological target: T1, Integrin alpha-M/beta-2; experiment: Binding affinity to alphaMbeta2 integrin receptor (unknown origin) preincubated for 30 mins followed by 30 mins incubation in fibrinogen coated wells by fluorescence based assay; assay type: protein-complex assay
# [7] = biological target: T2, Integrin alpha4/beta7 complex; experiment: Binding affinity to alpha4beta7 integrin receptor (unknown origin) preincubated for 30 mins followed by 30 mins incubation in mucosal vascular add-ressin cell adhesion molecule 1 coated wells by fluorescence based assay; assay type: protein-complex assay
# Integrin alpha-5/beta-1 = Integrin alpha-5/beta-1 (Homo sapiens, UniProt P05556+P08648); experiment: Binding affinity to alpha5beta1 integrin receptor (unknown origin) preincubated for 30 mins followed by 30 mins incubation in fibronectin coated wells by fluorescence based assay; assay type: protein-complex assay
# [8] = Stability in mouse serum assessed as parent compound remaining incubated upto 3 hrs by RP HPLC analysis; assay type: ADME, cell-free; conditions: read-out: Stability
# Procedure, shortened: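 Peptide stock (10 mM in Tris buffer pH 7.4) diluted 1:20 into mouse serum and held at 37 °C. […] Remaining peptide in the supernatant measured by RP HPLC. Triplicate, repeated three times.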
structure (smiles),measurement,setting,value
Cc1ccccc1NC(=O)N1C(=O)CC1CC(=O)NCC(=O)O (centres undefined),EC50,Integrin alpha-M/beta-2 [1],> 5 µM
same,EC50,[2],> 5 µM
Cc1ccccc1NC(=O)N1C(=O)CC1CC(=O)O (centres undefined),EC50,Integrin alpha-M/beta-2 [1],> 5 µM
same,EC50,[2],> 5 µM
Cc1ccccc1NC(=O)Nc1ccc(C[C@@H]2NC(=O)C[C@@H](C(=O)O)NC(=O)[C@H](C(C)C)NC(=O)[C@H](C)NC(=O)[C@H](Cc3ccccc3)NC2=O)cc1 ([Phe(4-NH2)]([CO-NH(2-Me-phenyl)])FAVD-OH; lactam N-5),EC50,Integrin alpha-4/beta-1 [3],1.06 µM
same,IC50,Integrin alpha-4/beta-1 [4],0.899 µM
same,IC50,Integrin alpha-4/beta-1 [5],0.976 µM
same,IC50,Integrin alpha-M/beta-2 [6],> 5 µM
same,IC50,[7],> 5 µM
same,IC50,Integrin alpha-5/beta-1,> 5 µM
Cc1ccccc1NC(=O)Nc1ccc(C[C@@H]2NC(=O)C[C@@H](C(=O)O)NC(=O)[C@H](C(C)C)NC(=O)[C@H](CC(=O)O)NC(=O)[C@H](Cc3ccccc3)NC2=O)cc1 ([Phe(4-NH2)]([CO-NH(2-Me-phenyl)])FDVD-OH; lactam N-5),EC50,Integrin alpha-4/beta-1 [3],> 5 µM
CCCNC(=O)[C@@H]1CC(=O)N[C@@H](Cc2ccc(NC(=O)Nc3ccccc3C)cc2)C(=O)N[C@@H](CC(C)C)C(=O)N[C@@H](CC(=O)O)C(=O)N[C@@H](C(C)C)C(=O)N1 ([Phe(4-NH2)]([CO-NH(2-Me-phenyl)])LDVD-NHPr; lactam N-5),EC50,Integrin alpha-4/beta-1 [3],> 5 µM
Cc1ccccc1NC(=O)Nc1ccc(C[C@@H]2NC(=O)C[C@@H](C(=O)O)NC(=O)[C@H](C(C)C)NC(=O)[C@H](CC(=O)O)NC(=O)[C@H](CC(C)C)NC2=O)cc1 ([Phe(4-NH2)]([CO-NH(2-Me-phenyl)])LDVD-OH; lactam N-5),remaining at 3 h,[8],> 85%
Cc1ccccc1NC(=O)Nc1ccc(C[C@H]2NC(=O)C[C@@H](C(=O)O)NC(=O)[C@H](C(C)C)NC(=O)[C@H](CC(=O)O)NC(=O)[C@H](CC(C)C)NC2=O)cc1 ([dPhe(4-NH2)]([CO-NH(2-Me-phenyl)])LDVD-OH; lactam N-5),remaining at 3 h,[8],> 85%
Cc1ccccc1NC(=O)Nc1ccc(C[C@H]2NC(=O)C[C@@H](C(=O)O)NC(=O)[C@H](c3ccccc3)NC(=O)[C@H](CC(=O)O)NC(=O)[C@H](CC(C)C)NC2=O)cc1 ([dPhe(4-NH2)]([CO-NH(2-Me-phenyl)])LD[Phg]D-OH; lactam N-5),EC50,Integrin alpha-4/beta-1 [3],> 5 µM
Cc1ccccc1NC(=O)Nc1ccc(C[C@H]2NC(=O)C[C@@H](C)NC(=O)[C@H](C(C)C)NC(=O)[C@H](CC(=O)O)NC(=O)[C@H](CC(C)C)NC2=O)cc1 (cyclo(DV[d(β3hA)][dPhe(4-NH2)]([CO-NH(2-Me-phenyl)])L)),EC50,Integrin alpha-4/beta-1 [3],> 5 µM
Cc1ccccc1NC(=O)Nc1ccc(C[C@@H]2NC(=O)C[C@@H](C)NC(=O)[C@H](C(C)C)NC(=O)[C@H](CC(=O)O)NC(=O)[C@H](CC(C)C)NC2=O)cc1 (cyclo([Phe(4-NH2)]([CO-NH(2-Me-phenyl)])LDV[d(β3hA)])),EC50,Integrin alpha-4/beta-1 [3],> 5 µM
Cc1ccccc1NC(=O)Nc1ccc(CC(=O)N[C@@H](CC(C)C)C(=O)N[C@@H](CC(=O)O)C(=O)N[C@H](C(=O)N2CCC[C@H]2C(=O)O)C(C)C)cc1 ({NH(2-Me-phenyl)-CO}-[X1]LDVP-OH),IC50,Integrin alpha-M/beta-2 [6],> 1 µM
same,IC50,[7],> 1 µM
